Data reported in ChEMBL document CHEMBL4038314, “Synthetic Modification within the "RPRL" Region of Apelin Peptides: Impact on Cardiovascular Activity and Stability to Neprilysin and Plasma Degradation” (J Med Chem, 2017).
Calls of active or inactive are those of the source. The rule behind the calls is not given here. Starred links: 1 amine or outer side, 2 acyl side, 3 side chain; linkers in the order of their positions; H or OH if unused. Non-standard residues stand in square brackets, D forms with d. Residues, ends and D or L forms follow the SMILES beside them. Phe(4-Br) = N[C@@H](Cc1ccc(Br)cc1)C(=O)O; azaLeu = CC(C)CN(N[*:1])C(=O)[*:2]; αMeR = C[C@](N)(CCCNC(=N)N)C(=O)O; NMeL = CN[C@@H](CC(C)C)C(=O)O; αMeL = CC(C)C[C@](C)(N)C(=O)O; Nle = CCCC[C@H](N)C(=O)O; Aib = CC(C)(N)C(=O)O

What was measured:
Neprilysin [1] = target: T1, Neprilysin (Homo sapiens, UniProt P08473); test: Drug metabolism assessed as recombinant human NEP-medited peptide proteolysis at 1 mM up to 72 hrs by LC-MS analysis; format: ADME; conditions: 1000 µM
Outline: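 Recombinant human NEP, 3.1 nM final in 100 mM Tris, 100 mM NaCl, 10 μM ZnCl2, pH 7.5, preincubated 10 min at 37 °C. Then 5 μL of 1 mM peptide stock and dansyl-YVG internal standard added; incubated at 37 °C for up to 72 h. Extracted-ion LC−MS ratio of parent to standard compared with 0 h and converted to percent cleaved.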

Neprilysin [2] = target: T1, Neprilysin; test: Drug degradation in human plasma assessed as NEP-mediated degradation by measuring amount of apelin remaining after 60 mins by RP-HPLC analysis; format: ADME; conditions: 1 h
Outline: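 Human plasma (20 μL) prewarmed to 37 °C, then 5 μL of 400 μM peptide added and incubated for set times; done in triplicate. Quenched with 10% aqueous TFA, dansyl-YVG internal standard added, and peptides recovered on a C18 spin column with 40% acetonitrile/0.1% TFA. Analysed by C18 RP-HPLC; peptide/standard peak-area ratio compared with the 0 min ratio.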

Mus musculus [3] = test: Cardiovascular activity in anesthetized mouse assessed as decrease in blood pressure at 1.4 uM/kg, iv relative to control; format: functional, organism-based
Outline: (§1)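 Mice under 1.5% isoflurane, body temperature held at 36 °C on a heating pad. Aorta cannulated via the right carotid artery with a 1.2F PV loop catheter to record arterial pressure and heart rate continuously. Peptide given systemically through the right internal jugular vein.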

Heart [4] = test: Cardioprotective activity against Langendorff isolated mouse heart ischemia-reperfusion model assessed as maximum derivative change in systolic pressure over time at 1 uM administered for 10 mins during start of 40 mins reperfusion period post 30 mins ischemic induction; format: functional, tissue-based
Outline: (§2)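 Mouse hearts (heparinized, isoflurane 1.5−2%) excised and Langendorff-perfused at constant 80 mmHg with modified Krebs−Henseleit buffer, 37 °C, 95% O2/5% CO2, pH 7.4. After 10 min baseline, 30 min global ischemia, then 40 min reperfusion. Peptide at 1 μM given for the first 10 min of reperfusion, with saline sham and native apelin-17 as controls. Left ventricular function recorded continuously.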

Heart [5] = test: Cardioprotective activity against Langendorff isolated mouse heart ischemia-reperfusion model assessed as improvement in LVDP at 1 uM administered for 10 mins during start of 40 mins reperfusion period post 30 mins ischemic induction; format: functional, tissue-based; outline: as §2
Heart [6] = test: Cardioprotective activity against Langendorff isolated mouse heart ischemia-reperfusion model assessed as improvement in RPP at 1 uM administered for 10 mins during start of 40 mins reperfusion period post 30 mins ischemic induction; format: functional, tissue-based; outline: as §2
Heart [7] = test: Cardioprotective activity against Langendorff isolated mouse heart ischemia-reperfusion model assessed as minimum derivative change in diastolic pressure over time at 1 uM administered for 10 mins during start of 40 mins reperfusion period post 30 mins ischemic induction; format: functional, tissue-based; outline: as §2
Mus musculus [8] = test: Cardiotoxicity in anesthetized mouse assessed as induction of tachycardia at 1.4 uM/kg, iv relative to control; format: toxicity, organism-based; conditions: in vivo, 1.4 µmol/kg; outline: as §1
Neprilysin [9] = target: T1, Neprilysin; test: Inhibition of recombinant human NEP using pyr-1-apelin-13 as substrate assessed as peptide degradation at 1 mM preincubated for 10 mins followed by substrate addition measured after 72 hrs by LC-MS analysis; conditions: 1000 µM
Outline: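 Recombinant human NEP, 3.1 nM in Tris/NaCl/10 μM ZnCl2 buffer, pH 7.5, preincubated 10 min at 37 °C with 5 μL of 1 mM analogue stock (equimolar to substrate) plus dansyl-YVG standard. Then 5 μL of 1 mM pyr-1-apelin-13 added. Aliquots taken at 0, 1, 4, 24 and 72 h and analysed by LC−MS; duplicate per time point.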

T1 sequence (P08473 whole entry): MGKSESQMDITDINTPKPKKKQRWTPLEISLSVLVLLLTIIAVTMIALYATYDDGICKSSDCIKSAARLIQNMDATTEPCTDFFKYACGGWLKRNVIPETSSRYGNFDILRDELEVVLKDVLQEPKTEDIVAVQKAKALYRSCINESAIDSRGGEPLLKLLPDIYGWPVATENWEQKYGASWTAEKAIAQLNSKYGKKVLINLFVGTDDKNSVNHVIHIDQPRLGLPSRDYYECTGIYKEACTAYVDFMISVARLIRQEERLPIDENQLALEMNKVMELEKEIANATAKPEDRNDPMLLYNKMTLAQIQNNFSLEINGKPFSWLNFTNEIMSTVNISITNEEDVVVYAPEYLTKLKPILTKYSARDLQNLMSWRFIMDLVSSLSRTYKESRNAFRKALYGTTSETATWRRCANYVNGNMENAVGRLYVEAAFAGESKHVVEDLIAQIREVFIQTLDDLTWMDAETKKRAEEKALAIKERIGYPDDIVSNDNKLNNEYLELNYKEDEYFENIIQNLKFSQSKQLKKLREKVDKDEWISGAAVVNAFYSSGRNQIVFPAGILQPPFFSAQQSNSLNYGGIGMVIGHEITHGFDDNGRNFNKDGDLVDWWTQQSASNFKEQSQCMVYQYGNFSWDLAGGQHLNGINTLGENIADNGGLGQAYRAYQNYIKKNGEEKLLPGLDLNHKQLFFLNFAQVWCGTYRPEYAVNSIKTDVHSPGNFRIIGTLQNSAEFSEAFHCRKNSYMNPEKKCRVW

Structure (SMILES) | Drug metabolism (Neprilysin [1]) | Drug degradation (Neprilysin [2]) [%] | inhibition (INH) (Neprilysin [9]) | Activity (Mus musculus [3]) | Activity (Heart [4]) | Activity (Heart [5]) | Activity (Heart [6]) | Activity (Heart [7]) | Activity (Mus musculus [8])
CCCC[C@H](NC(=O)[C@@H]1CCCN1C(=O)CNC(=O)[C@H](CCCCN)NC(=O)[C@H](Cc1c[nH]cn1)NC(=O)[C@H](CO)NC(=O)[C@H](CC(C)C)NC(=O)[C@](C)(CCCNC(=N)N)NC(=O)[C@@H]1CCCN1C(=O)[C@H](CCCNC(=N)N)NC(=O)[C@@H]1CCC(=O)N1)C(=O)NC(C)(C)C(=O)N[C@@H](Cc1ccc(Br)cc1)C(=O)O | Metabolite_Notdetected | 62 | Not Active |  |  |  |  |  | 
CCCC[C@H](NC(=O)[C@@H]1CCCN1C(=O)CNC(=O)[C@H](CCCCN)NC(=O)[C@H](Cc1c[nH]cn1)NC(=O)[C@H](CO)NC(=O)[C@@H](CC(C)C)NC(=O)[C@H](CCCNC(=N)N)NC(=O)[C@@H]1CCCN1C(=O)[C@H](CCCNC(=N)N)NC(=O)[C@@H]1CCC(=O)N1)C(=O)NC(C)(C)C(=O)N[C@@H](Cc1ccc(Br)cc1)C(=O)O | Metabolite_Notdetected | 22 | Not Active | inactive |  |  |  |  | 
CCCC[C@H](NC(=O)[C@@H]1CCCN1C(=O)CNC(=O)[C@H](CCCCN)NC(=O)[C@H](Cc1c[nH]cn1)NC(=O)[C@H](CO)NC(=O)[C@H](CC(C)C)NC(=O)[C@H](CCCNC(=N)N)NC(=O)[C@@H]1CCCN1C(=O)[C@H](CCCNC(=N)N)NC(=O)[C@H](CCC(N)=O)NC(=O)[C@H](CCCNC(=N)N)NC(=O)[C@H](CCCNC(=N)N)NC(=O)[C@H](Cc1ccccc1)NC(=O)[C@@H](N)CCCCN)C(=O)NC(C)(C)C(=O)N[C@@H](Cc1ccc(Br)cc1)C(=O)O (H-KFRRQRPRLSHKGP[Nle][Aib][Phe(4-Br)]-OH) | Metabolite_Detected | 35 |  | Active |  |  |  |  | Toxic
CCCC[C@H](NC(=O)[C@@H]1CCCN1C(=O)CNC(=O)[C@H](CCCCN)NC(=O)[C@H](Cc1c[nH]cn1)NC(=O)[C@H](CO)NC(=O)[C@H](CC(C)C)N(C)C(=O)[C@H](CCCNC(=N)N)NC(=O)[C@@H]1CCCN1C(=O)[C@H](CCCNC(=N)N)NC(=O)[C@H](CCC(N)=O)NC(=O)[C@H](CCCNC(=N)N)NC(=O)[C@H](CCCNC(=N)N)NC(=O)[C@H](Cc1ccccc1)NC(=O)[C@@H](N)CCCCN)C(=O)NC(C)(C)C(=O)N[C@@H](Cc1ccc(Br)cc1)C(=O)O (H-KFRRQRPR[NMeL]SHKGP[Nle][Aib][Phe(4-Br)]-OH) | Metabolite_Notdetected | 47 | Not Active | Active | Active | Active | Active | Active | Toxic
CCCC[C@H](NC(=O)[C@@H]1CCCN1C(=O)CNC(=O)[C@H](CCCCN)NC(=O)[C@H](Cc1c[nH]cn1)NC(=O)[C@H](CO)NC(=O)N(CC(C)C)NC(=O)[C@H](CCCNC(=N)N)NC(=O)[C@@H]1CCCN1C(=O)[C@H](CCCNC(=N)N)NC(=O)[C@H](CCC(N)=O)NC(=O)[C@H](CCCNC(=N)N)NC(=O)[C@H](CCCNC(=N)N)NC(=O)[C@H](Cc1ccccc1)NC(=O)[C@@H](N)CCCCN)C(=O)NC(C)(C)C(=O)N[C@@H](Cc1ccc(Br)cc1)C(=O)O (H-KFRRQRPR[azaLeu]SHKGP[Nle][Aib][Phe(4-Br)]-OH) | Metabolite_Notdetected | 68 | Not Active | Active | Active | Active | Active | Active | Toxic
CCCC[C@H](NC(=O)[C@@H]1CCCN1C(=O)CNC(=O)[C@H](CCCCN)NC(=O)[C@H](Cc1c[nH]cn1)NC(=O)[C@H](CO)NC(=O)[C@@H](CC(C)C)NC(=O)[C@H](CCCNC(=N)N)NC(=O)[C@@H]1CCCN1C(=O)[C@H](CCCNC(=N)N)NC(=O)[C@H](CCC(N)=O)NC(=O)[C@H](CCCNC(=N)N)NC(=O)[C@H](CCCNC(=N)N)NC(=O)[C@H](Cc1ccccc1)NC(=O)[C@@H](N)CCCCN)C(=O)NC(C)(C)C(=O)N[C@@H](Cc1ccc(Br)cc1)C(=O)O (H-KFRRQRPR[dL]SHKGP[Nle][Aib][Phe(4-Br)]-OH) | Metabolite_Notdetected | 80 | Not Active |  |  |  |  |  | Toxic
CCCC[C@H](NC(=O)[C@@H]1CCCN1C(=O)CNC(=O)[C@H](CCCCN)NC(=O)[C@H](Cc1c[nH]cn1)NC(=O)[C@H](CO)NC(=O)[C@H](CC(C)C)NC(=O)[C@](C)(CCCNC(=N)N)NC(=O)[C@@H]1CCCN1C(=O)[C@H](CCCNC(=N)N)NC(=O)[C@H](CCC(N)=O)NC(=O)[C@H](CCCNC(=N)N)NC(=O)[C@H](CCCNC(=N)N)NC(=O)[C@H](Cc1ccccc1)NC(=O)[C@@H](N)CCCCN)C(=O)NC(C)(C)C(=O)N[C@@H](Cc1ccc(Br)cc1)C(=O)O (H-KFRRQRP[αMeR]LSHKGP[Nle][Aib][Phe(4-Br)]-OH) | Metabolite_Notdetected | 55 | Not Active |  |  |  |  |  | Toxic

More lines, main results first:

Drug metabolism (Neprilysin [1]) | Drug degradation (Neprilysin [2]) [%] | inhibition (INH) (Neprilysin [9]) | Structure (SMILES) | Activity (Mus musculus [3]) | Activity (Heart [4]) | Activity (Heart [5]) | Activity (Heart [6]) | Activity (Heart [7]) | Activity (Mus musculus [8])
Metabolite_Detected | 12 |  | CSCC[C@H](NC(=O)[C@@H]1CCCN1C(=O)CNC(=O)[C@H](CCCCN)NC(=O)[C@H](Cc1cnc[nH]1)NC(=O)[C@H](CO)NC(=O)[C@H](CC(C)C)NC(=O)[C@H](CCCNC(=N)N)NC(=O)[C@@H]1CCCN1C(=O)[C@H](CCCNC(=N)N)NC(=O)[C@@H]1CCC(=O)N1)C(=O)N1CCC[C@H]1C(=O)N[C@@H](Cc1ccccc1)C(=O)O |  |  |  |  |  | 
Metabolite_Detected | 39 |  | CSCC[C@H](NC(=O)[C@@H]1CCCN1C(=O)CNC(=O)[C@H](CCCCN)NC(=O)[C@H](Cc1cnc[nH]1)NC(=O)[C@H](CO)NC(=O)[C@H](CC(C)C)NC(=O)[C@H](CCCNC(=N)N)NC(=O)[C@@H]1CCCN1C(=O)[C@H](CCCNC(=N)N)NC(=O)[C@H](CCC(N)=O)NC(=O)[C@H](CCCNC(=N)N)NC(=O)[C@H](CCCNC(=N)N)NC(=O)[C@H](Cc1ccccc1)NC(=O)[C@@H](N)CCCCN)C(=O)N1CCC[C@H]1C(=O)N[C@@H](Cc1ccccc1)C(=O)O | Active | Active | Active | Active | Active | Toxic
Metabolite_Notdetected | 2 | Not Active | CCCC[C@H](NC(=O)[C@@H]1CCCN1C(=O)CNC(=O)[C@H](CCCCN)NC(=O)[C@H](Cc1c[nH]cn1)NC(=O)[C@H](CO)NC(=O)N(CC(C)C)NC(=O)[C@H](CCCNC(=N)N)NC(=O)[C@@H]1CCCN1C(=O)[C@H](CCCNC(=N)N)NC(=O)[C@@H]1CCC(=O)N1)C(=O)NC(C)(C)C(=O)N[C@@H](Cc1ccc(Br)cc1)C(=O)O |  | inactive | inactive | inactive | inactive | 
Metabolite_Notdetected | 48 | Not Active | CCCC[C@H](NC(=O)[C@@H]1CCCN1C(=O)CNC(=O)[C@H](CCCCN)NC(=O)[C@H](Cc1c[nH]cn1)NC(=O)[C@H](CO)NC(=O)[C@](C)(CC(C)C)NC(=O)[C@H](CCCNC(=N)N)NC(=O)[C@@H]1CCCN1C(=O)[C@H](CCCNC(=N)N)NC(=O)[C@H](CCC(N)=O)NC(=O)[C@H](CCCNC(=N)N)NC(=O)[C@H](CCCNC(=N)N)NC(=O)[C@H](Cc1ccccc1)NC(=O)[C@@H](N)CCCCN)C(=O)NC(C)(C)C(=O)N[C@@H](Cc1ccc(Br)cc1)C(=O)O (H-KFRRQRPR[αMeL]SHKGP[Nle][Aib][Phe(4-Br)]-OH) |  |  |  |  |  | Toxic
